Results published in ChEMBL document CHEMBL2346496, “Discovery of new benzothiazole-based inhibitors of breakpoint cluster region-Abelson kinase including the T315I mutant” (J Med Chem, 2013).
Converted amounts (≈) assume the structure as drawn.

Legend:
cells [1] = details: Mus musculus, BaF3, 48 h
[2] = Aqueous solubility of the compound at pH 6.7; type: physicochemical
cells [3] = details: Mus musculus, BaF3, 48 h; remark: listed apart in the source
[4] = Stability of the compound at 37 degC at pH 6.7 after 24 hrs by UPLC method; type: physicochemical; details: buffer, read-out: Stability
How it was run: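 Stability followed by UPLC over 24 h at 37 °C, pH 6.7.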

cells [5] = details: Mus musculus, BaF3, 48 h; remark: listed apart in the source
K562 = experiment: cells; details: Homo sapiens
[6] = molecular target: Tyrosine-protein kinase ABL1 (Homo sapiens, UniProt P00519, T315I); experiment: Inhibition of breakpoint cluster region-Abelson tyrosine kinase T315I mutant (unknown origin) using [gamma-33P]ATP as substrate by radiometric kinase assay
BaF3 = experiment: Cytotoxicity against mouse BA/F3 cells transfected with Bcr-Abl T315I mutant after 48 hrs by XTT assay
[7] = molecular target: Inhibitor of nuclear factor kappa-B kinase subunit alpha (Homo sapiens) (UniProt O15111); experiment: Inhibition of IKK alpha (unknown origin) at 1 uM relative to control; values are per cent of control
[8] = molecular target: Mitogen-activated protein kinase 8 (Homo sapiens) (UniProt P45983); experiment: Inhibition of JNK1 (unknown origin) at 1 uM relative to control; values are per cent of control
[9] = molecular target: Serine/threonine-protein kinase PLK3 (Homo sapiens) (UniProt Q9H4B4); experiment: Inhibition of PLK3 (unknown origin) at 1 uM relative to control; values are per cent of control
[10] = molecular target: Receptor-type tyrosine-protein kinase FLT3 (Homo sapiens) (UniProt P36888); experiment: Inhibition of FLT3 (unknown origin) at 1 uM relative to control; values are per cent of control
[11] = molecular target: Hepatocyte growth factor receptor (Homo sapiens) (UniProt P08581); experiment: Inhibition of MET (unknown origin) at 1 uM relative to control; values are per cent of control
[12] = molecular target: Dual specificity mitogen-activated protein kinase kinase 1 (Homo sapiens) (UniProt Q02750); experiment: Inhibition of MEK1 (unknown origin) at 1 uM relative to control; values are per cent of control
[13] = molecular target: Fibroblast growth factor receptor 2 (Homo sapiens) (UniProt P21802); experiment: Inhibition of FGFR2 (unknown origin) at 1 uM relative to control; values are per cent of control
[14] = molecular target: Mast/stem cell growth factor receptor Kit (Homo sapiens) (UniProt P10721); experiment: Inhibition of KIT (unknown origin) at 1 uM relative to control; values are per cent of control
[15] = molecular target: Serine/threonine-protein kinase PAK 1 (Homo sapiens) (UniProt Q13153); experiment: Inhibition of PAK1 (unknown origin) at 1 uM relative to control; values are per cent of control
[16] = molecular target: Platelet-derived growth factor receptor beta (Homo sapiens) (UniProt P09619); experiment: Inhibition of PDGFRB (unknown origin) at 1 uM relative to control; values are per cent of control
[17] = molecular target: Mitogen-activated protein kinase 14 (Homo sapiens) (UniProt Q16539); experiment: Inhibition of P38alpha (unknown origin) at 1 uM relative to control; values are per cent of control
[18] = molecular target: Aurora kinase B (Homo sapiens) (UniProt Q96GD4); experiment: Inhibition of AURKB (unknown origin) at 1 uM relative to control; values are per cent of control
[19] = molecular target: Platelet-derived growth factor receptor alpha (Homo sapiens) (UniProt P16234); experiment: Inhibition of PDGFRA (unknown origin) at 1 uM relative to control; values are per cent of control
[20] = molecular target: Ribosomal protein S6 kinase alpha-3 (Homo sapiens) (UniProt P51812); experiment: Inhibition of RSK2 (unknown origin) at 1 uM relative to control; values are per cent of control
[21] = molecular target: Phosphatidylinositol 4,5-bisphosphate 3-kinase catalytic subunit alpha isoform (Homo sapiens) (UniProt P42336); experiment: Inhibition of PI3KCA (unknown origin) at 1 uM relative to control; values are per cent of control
Homo sapiens [22] = organism: Homo sapiens; experiment: Inhibition of CDK11 (unknown origin) at 1 uM relative to control; values are per cent of control
[23] = molecular target: Dual specificity mitogen-activated protein kinase kinase 2 (Homo sapiens) (UniProt P36507); experiment: Inhibition of MEK2 (unknown origin) at 1 uM relative to control; values are per cent of control
[24] = molecular target: Angiopoietin-1 receptor (Homo sapiens) (UniProt Q02763); experiment: Inhibition of TIE2 (unknown origin) at 1 uM relative to control; values are per cent of control
[25] = molecular target: 3-phosphoinositide-dependent protein kinase 1 (Homo sapiens) (UniProt O15530); experiment: Inhibition of PDPK1 (unknown origin) at 1 uM relative to control; values are per cent of control
[26] = tested on: Tyrosine-protein kinase ABL1 (Homo sapiens), P00519 [E255K]; experiment: Inhibition of phosphorylated breakpoint cluster region-Abelson tyrosine kinase E255K mutant (unknown origin) at 1 uM relative to control; values are per cent of control
[27] = molecular target: Aurora kinase A (Homo sapiens) (UniProt O14965); experiment: Inhibition of AURKA (unknown origin) at 1 uM relative to control; values are per cent of control
[28] = molecular target: RAC-alpha serine/threonine-protein kinase (Homo sapiens) (UniProt P31749); experiment: Inhibition of AKT1 (unknown origin) at 1 uM relative to control; values are per cent of control
[29] = molecular target: Insulin-like growth factor 1 receptor (Homo sapiens) (UniProt P08069); experiment: Inhibition of IGF1R (unknown origin) at 1 uM relative to control; values are per cent of control
[30] = molecular target: Serine/threonine-protein kinase B-raf (Homo sapiens) (UniProt P15056); experiment: Inhibition of BRAF (unknown origin) at 1 uM relative to control; values are per cent of control
[31] = molecular target: Serine/threonine-protein kinase pim-1 (Homo sapiens) (UniProt P11309); experiment: Inhibition of PIM1 (unknown origin) at 1 uM relative to control; values are per cent of control
[32] = molecular target: Serine/threonine-protein kinase PLK1 (Homo sapiens) (UniProt P53350); experiment: Inhibition of PLK1 (unknown origin) at 1 uM relative to control; values are per cent of control
[33] = molecular target: Rho-associated protein kinase 2 (Homo sapiens) (UniProt O75116); experiment: Inhibition of ROCK2 (unknown origin) at 1 uM relative to control; values are per cent of control
[34] = molecular target: Cyclin-dependent kinase 2 (Homo sapiens) (UniProt P24941); experiment: Inhibition of CDK2 (unknown origin) at 1 uM relative to control; values are per cent of control
[35] = molecular target: Mitogen-activated protein kinase 3 (Homo sapiens) (UniProt P27361); experiment: Inhibition of ERK1 (unknown origin) at 1 uM relative to control; values are per cent of control
[36] = molecular target: Tyrosine-protein kinase JAK2 (Homo sapiens) (UniProt O60674); experiment: Inhibition of JAK2 (unknown origin) at 1 uM relative to control; values are per cent of control
[37] = tested on: Tyrosine-protein kinase ABL1 (Homo sapiens), P00519 [T315I]; experiment: Inhibition of breakpoint cluster region-Abelson tyrosine kinase T315I mutant (unknown origin) at 1 uM relative to control; values are per cent of control
[38] = molecular target: Vascular endothelial growth factor receptor 2 (Homo sapiens) (UniProt P35968); experiment: Inhibition of VEGFR2 (unknown origin) at 1 uM relative to control; values are per cent of control
[39] = molecular target: Epidermal growth factor receptor (Homo sapiens) (UniProt P00533); experiment: Inhibition of EGFR (unknown origin) at 1 uM relative to control; values are per cent of control
[40] = molecular target: Proto-oncogene tyrosine-protein kinase Src (Homo sapiens) (UniProt P12931); experiment: Inhibition of SRC (unknown origin) at 1 uM relative to control; values are per cent of control
Homo sapiens [41] = organism: Homo sapiens; experiment: Inhibition of phosphorylated breakpoint cluster region-Abelson tyrosine kinase (unknown origin) at 1 uM relative to control; values are per cent of control
[42] = molecular target: Focal adhesion kinase 1 (Homo sapiens) (UniProt Q05397); experiment: Inhibition of FAK (unknown origin) at 1 uM relative to control; values are per cent of control
[43] = molecular target: cAMP-dependent protein kinase catalytic subunit alpha (Homo sapiens) (UniProt P17612); experiment: Inhibition of PKAC-a (unknown origin) at 1 uM relative to control; values are per cent of control
[44] = molecular target: Glycogen synthase kinase-3 beta (Homo sapiens) (UniProt P49841); experiment: Inhibition of GSK3b (unknown origin) at 1 uM relative to control; values are per cent of control

Chain of Proto-oncogene tyrosine-protein kinase Src (Homo sapiens) (P12931 2-536 limits assumed): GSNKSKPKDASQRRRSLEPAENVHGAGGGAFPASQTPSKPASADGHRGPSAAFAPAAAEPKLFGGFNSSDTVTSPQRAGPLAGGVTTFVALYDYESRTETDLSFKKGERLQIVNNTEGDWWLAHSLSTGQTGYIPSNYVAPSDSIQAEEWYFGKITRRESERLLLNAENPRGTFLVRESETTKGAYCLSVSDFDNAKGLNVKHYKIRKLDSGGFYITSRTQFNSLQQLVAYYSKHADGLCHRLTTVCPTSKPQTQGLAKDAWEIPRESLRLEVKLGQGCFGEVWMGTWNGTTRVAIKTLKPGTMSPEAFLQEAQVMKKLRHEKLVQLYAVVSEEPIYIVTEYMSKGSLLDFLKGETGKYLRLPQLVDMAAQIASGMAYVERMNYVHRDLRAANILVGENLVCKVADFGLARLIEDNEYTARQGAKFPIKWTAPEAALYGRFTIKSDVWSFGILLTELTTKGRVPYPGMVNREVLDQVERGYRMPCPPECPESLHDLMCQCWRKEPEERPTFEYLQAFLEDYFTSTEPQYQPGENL
Chain of Dual specificity mitogen-activated protein kinase kinase 2 (Homo sapiens) (P36507 whole entry): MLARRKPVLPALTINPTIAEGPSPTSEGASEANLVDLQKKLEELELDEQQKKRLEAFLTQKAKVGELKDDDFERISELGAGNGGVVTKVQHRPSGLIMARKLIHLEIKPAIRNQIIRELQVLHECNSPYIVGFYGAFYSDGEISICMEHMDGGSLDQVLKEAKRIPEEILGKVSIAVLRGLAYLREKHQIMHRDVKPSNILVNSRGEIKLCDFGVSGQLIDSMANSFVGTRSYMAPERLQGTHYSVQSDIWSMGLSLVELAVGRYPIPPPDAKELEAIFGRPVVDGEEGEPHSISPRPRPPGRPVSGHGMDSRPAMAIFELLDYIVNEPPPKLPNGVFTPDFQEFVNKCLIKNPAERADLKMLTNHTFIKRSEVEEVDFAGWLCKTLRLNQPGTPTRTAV
Chain of RAC-alpha serine/threonine-protein kinase (Homo sapiens) (P31749 whole entry): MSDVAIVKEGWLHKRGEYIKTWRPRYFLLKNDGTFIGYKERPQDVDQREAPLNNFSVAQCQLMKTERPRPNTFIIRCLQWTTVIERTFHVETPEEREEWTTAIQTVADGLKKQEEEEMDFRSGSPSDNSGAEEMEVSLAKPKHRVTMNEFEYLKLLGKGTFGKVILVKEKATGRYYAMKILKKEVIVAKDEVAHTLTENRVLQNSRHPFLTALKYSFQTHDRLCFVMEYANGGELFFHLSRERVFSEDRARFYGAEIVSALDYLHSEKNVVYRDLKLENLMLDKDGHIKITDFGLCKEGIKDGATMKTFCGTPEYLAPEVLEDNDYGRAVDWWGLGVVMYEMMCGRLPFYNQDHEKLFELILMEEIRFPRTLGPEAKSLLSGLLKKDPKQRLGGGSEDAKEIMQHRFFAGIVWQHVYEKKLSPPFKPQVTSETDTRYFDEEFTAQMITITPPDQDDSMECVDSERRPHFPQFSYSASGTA
Chain of Mitogen-activated protein kinase 14 (Homo sapiens) (Q16539 whole entry): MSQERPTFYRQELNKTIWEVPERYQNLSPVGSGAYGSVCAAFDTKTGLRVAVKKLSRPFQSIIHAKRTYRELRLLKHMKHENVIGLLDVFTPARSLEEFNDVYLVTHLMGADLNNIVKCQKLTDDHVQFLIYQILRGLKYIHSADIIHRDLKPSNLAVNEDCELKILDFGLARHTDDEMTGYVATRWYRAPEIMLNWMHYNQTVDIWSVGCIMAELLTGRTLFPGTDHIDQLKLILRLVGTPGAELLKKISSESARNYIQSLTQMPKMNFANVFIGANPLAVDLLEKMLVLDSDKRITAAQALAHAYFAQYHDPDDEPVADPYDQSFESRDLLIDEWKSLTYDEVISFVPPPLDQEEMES
Chain of Inhibitor of nuclear factor kappa-B kinase subunit alpha (Homo sapiens) (O15111 whole entry): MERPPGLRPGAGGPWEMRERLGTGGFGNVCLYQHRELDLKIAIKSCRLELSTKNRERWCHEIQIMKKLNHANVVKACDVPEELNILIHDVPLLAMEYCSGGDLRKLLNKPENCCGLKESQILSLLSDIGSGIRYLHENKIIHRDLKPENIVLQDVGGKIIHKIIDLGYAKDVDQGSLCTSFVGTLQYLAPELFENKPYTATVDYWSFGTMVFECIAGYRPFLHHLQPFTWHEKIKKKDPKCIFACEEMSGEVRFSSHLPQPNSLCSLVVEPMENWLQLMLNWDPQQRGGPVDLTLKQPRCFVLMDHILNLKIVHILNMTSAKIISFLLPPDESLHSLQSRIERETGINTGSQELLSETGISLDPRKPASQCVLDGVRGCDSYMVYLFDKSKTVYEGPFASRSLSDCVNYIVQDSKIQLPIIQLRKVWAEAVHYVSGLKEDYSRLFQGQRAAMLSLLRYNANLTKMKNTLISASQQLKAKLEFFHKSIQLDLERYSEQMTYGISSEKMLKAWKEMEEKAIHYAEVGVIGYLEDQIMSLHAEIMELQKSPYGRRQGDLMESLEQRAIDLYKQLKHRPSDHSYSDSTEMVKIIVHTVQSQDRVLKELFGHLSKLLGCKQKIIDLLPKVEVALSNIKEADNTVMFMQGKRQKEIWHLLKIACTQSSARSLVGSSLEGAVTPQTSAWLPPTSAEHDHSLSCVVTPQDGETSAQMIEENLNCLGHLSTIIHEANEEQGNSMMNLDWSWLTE
Chain of Serine/threonine-protein kinase PLK1 (Homo sapiens) (P53350 whole entry): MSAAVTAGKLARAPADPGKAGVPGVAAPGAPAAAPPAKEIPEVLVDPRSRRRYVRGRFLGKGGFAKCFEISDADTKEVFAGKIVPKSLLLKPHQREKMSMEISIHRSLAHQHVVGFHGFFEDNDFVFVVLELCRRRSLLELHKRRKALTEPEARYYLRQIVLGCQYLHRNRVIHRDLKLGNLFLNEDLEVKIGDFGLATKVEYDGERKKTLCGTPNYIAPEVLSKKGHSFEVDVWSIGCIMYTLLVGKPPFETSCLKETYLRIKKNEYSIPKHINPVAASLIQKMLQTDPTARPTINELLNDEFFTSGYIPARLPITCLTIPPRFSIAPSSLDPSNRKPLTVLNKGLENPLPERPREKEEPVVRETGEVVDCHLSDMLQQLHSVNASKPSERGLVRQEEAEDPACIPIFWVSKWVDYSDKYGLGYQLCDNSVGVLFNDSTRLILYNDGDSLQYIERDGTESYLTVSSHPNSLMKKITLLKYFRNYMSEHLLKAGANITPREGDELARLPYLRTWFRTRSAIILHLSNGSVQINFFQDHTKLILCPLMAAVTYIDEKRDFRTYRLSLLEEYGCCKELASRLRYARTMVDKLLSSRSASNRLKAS
Chain of Focal adhesion kinase 1 (Homo sapiens) (Q05397 2-1052 limits assumed): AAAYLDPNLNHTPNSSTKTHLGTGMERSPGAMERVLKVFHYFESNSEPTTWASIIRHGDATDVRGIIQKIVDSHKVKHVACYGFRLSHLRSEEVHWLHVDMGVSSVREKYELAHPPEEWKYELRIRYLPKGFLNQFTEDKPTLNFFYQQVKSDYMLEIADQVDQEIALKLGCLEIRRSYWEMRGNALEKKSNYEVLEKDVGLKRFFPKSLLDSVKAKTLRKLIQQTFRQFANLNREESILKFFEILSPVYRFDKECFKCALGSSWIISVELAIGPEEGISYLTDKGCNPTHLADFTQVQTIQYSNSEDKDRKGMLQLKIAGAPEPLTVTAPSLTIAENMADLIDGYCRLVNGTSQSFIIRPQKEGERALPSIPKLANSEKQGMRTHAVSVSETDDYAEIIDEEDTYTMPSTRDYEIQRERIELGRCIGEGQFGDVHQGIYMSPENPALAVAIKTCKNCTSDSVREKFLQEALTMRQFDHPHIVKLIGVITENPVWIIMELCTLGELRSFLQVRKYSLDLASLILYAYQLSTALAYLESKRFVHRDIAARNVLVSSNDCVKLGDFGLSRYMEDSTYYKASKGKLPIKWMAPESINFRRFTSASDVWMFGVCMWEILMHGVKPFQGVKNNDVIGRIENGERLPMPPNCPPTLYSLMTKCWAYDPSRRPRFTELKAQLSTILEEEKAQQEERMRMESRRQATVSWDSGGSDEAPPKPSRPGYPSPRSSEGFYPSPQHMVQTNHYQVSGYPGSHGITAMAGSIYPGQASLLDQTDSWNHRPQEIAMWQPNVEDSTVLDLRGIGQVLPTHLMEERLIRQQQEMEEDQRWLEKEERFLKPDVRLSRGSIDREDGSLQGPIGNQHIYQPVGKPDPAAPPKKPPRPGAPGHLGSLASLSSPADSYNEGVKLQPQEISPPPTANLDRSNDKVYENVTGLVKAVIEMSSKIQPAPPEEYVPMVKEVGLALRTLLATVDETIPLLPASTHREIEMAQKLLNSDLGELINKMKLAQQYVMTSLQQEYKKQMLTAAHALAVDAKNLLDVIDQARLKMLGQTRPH
Chain of Ribosomal protein S6 kinase alpha-3 (Homo sapiens) (P51812 whole entry, canonical isoform): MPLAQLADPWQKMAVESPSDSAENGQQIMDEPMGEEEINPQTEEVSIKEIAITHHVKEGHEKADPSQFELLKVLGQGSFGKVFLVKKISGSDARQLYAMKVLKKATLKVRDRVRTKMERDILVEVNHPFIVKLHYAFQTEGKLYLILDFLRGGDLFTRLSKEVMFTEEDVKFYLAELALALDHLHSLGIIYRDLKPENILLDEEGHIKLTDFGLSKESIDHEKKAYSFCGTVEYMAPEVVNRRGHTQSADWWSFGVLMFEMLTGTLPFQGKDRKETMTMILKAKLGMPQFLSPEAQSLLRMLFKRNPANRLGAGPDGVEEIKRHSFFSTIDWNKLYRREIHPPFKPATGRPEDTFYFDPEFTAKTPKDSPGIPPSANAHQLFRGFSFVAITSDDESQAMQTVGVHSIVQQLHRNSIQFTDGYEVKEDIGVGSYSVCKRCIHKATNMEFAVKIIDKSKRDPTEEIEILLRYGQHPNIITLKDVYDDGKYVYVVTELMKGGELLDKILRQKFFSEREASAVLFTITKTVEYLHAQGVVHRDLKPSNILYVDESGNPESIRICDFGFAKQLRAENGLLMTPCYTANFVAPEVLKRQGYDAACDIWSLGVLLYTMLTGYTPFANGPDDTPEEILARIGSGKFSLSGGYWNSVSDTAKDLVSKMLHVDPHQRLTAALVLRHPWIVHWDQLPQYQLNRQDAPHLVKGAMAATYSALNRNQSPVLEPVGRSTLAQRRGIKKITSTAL

For `COc1ccccc1-c1ccc2nc(NC(=O)NCCN3CCN(C)CC3)sc2c1`, the IC50 (cells [1]) was 78 nM, the solubility [2] was 2240 µg/mL (≈ 5260 µM) and the IC50 (cells [3]) was 46 nM. It also gave a remaining at 24 h [4] of 99.7%, an IC50 (cells [5]) greater than 10 µM and an IC50 (K562) of 420 nM.
Compound `COC(=O)Nc1nc2ccc(C(=O)c3cccs3)cc2[nH]1` [NOCODAZOLE] has an IC50 [6] of 640 nM.
With `CCOc1ccccc1-c1ccc2nc(NC(=O)NCCO)sc2c1` the IC50 (cells [1]) was 1350 nM and the IC50 (cells [3]) was 180 nM.
For `COc1ccccc1-c1ccc2nc(NC(=O)NCCN3CCOCC3)sc2c1`, the IC50 (cells [1]) was 290 nM, the IC50 (cells [3]) was 100 nM and the inhibition (BaF3) was “Dose-dependent effect”.
For `CCOc1ccccc1-c1ccc2nc(NC(=O)NCCCO)sc2c1`, the IC50 (cells [1]) was 560 nM and the IC50 (cells [3]) was 120 nM.
Compound `CCOc1ccccc1-c1ccc2nc(NC(=O)NCCN3CCNCC3)sc2c1` has an IC50 (cells [1]) of 870 nM and an IC50 (cells [3]) of 110 nM.
With `CCNC(=O)Nc1nc2ccc(C(=O)Nc3ccncc3)cc2[nH]1` the IC50 [6] was greater than 100000 nM.
`CCNC(=O)Nc1nc2ccc(-c3ccccc3OC)cc2s1` showed a residual activity [7] of 100%, a residual activity [8] of 100% and a residual activity [9] of 87%. The residual activity [10] was 94%, the residual activity [11] was 100% and the residual activity [12] was 100%. It also gave a residual activity [13] of 100%, a residual activity [14] of 79% and a residual activity [15] of 93%. The IC50 (cells [1]) was 2140 nM, the residual activity [16] was 16% and the solubility [2] was 0.0227 µg/mL (≈ 0.0693 µM). The residual activity [17] was 100%, the residual activity [18] was 100% and the residual activity [19] was 79%. It also gave a residual activity [20] of 58%, a residual activity [21] of 100% and a residual activity (Homo sapiens [22]) of 100%. The IC50 [6] was 0.11 nM, the residual activity [23] was 100% and the residual activity [24] was 100%. It also gave a residual activity [25] of 67%, an IC50 (cells [3]) of 3570 nM and a residual activity [26] of 4.5%. For the same compound, the residual activity [27] was 100%, the residual activity [28] was 67% and the residual activity [29] was 100%. For the same compound, the remaining at 24 h [4] was 100%, the residual activity [30] was 100% and the residual activity [31] was 100%. The residual activity [32] was 100%, the residual activity [33] was 100% and the residual activity [34] was 100%. It also gave a residual activity [35] of 100%, a residual activity [36] of 100% and a residual activity [37] of 4.5%. It also gave a residual activity [38] of 98%, a residual activity [39] of 100% and a residual activity [40] of 72%. For the same compound, the residual activity (Homo sapiens [41]) was 5%, the residual activity [42] was 100% and the residual activity [43] was 100%. It also gave a residual activity [44] of 100%.
`CCOc1ccccc1-c1ccc2nc(NC(=O)NCCN3CCOCC3)sc2c1` gave an IC50 (cells [1]) of 1090 nM and an IC50 (cells [3]) of 210 nM.
For `COc1ccccc1-c1ccc2nc(NC(=O)NCCCO)sc2c1`, the IC50 (cells [1]) was 290 nM and the IC50 (cells [3]) was 82 nM.
In the case of `CCc1ccccc1-c1ccc2nc(NC(=O)NCCN(C)C)sc2c1`, the IC50 (cells [1]) is reported as 410 nM and the IC50 (cells [3]) is reported as 310 nM.
Compound `COc1ccccc1-c1ccc2nc(NC(=O)NCCO)sc2c1` has an IC50 (cells [1]) of 140 nM, a solubility [2] of 7.49 µg/mL (≈ 21.8 µM) and an IC50 (cells [3]) of 89 nM. For the same compound, the remaining at 24 h [4] was 100%, the IC50 (cells [5]) was greater than 10 µM and the IC50 (K562) was 120 nM.
For `Cc1ccc(NC(=O)c2ccc(CN3CCN(C)CC3)cc2)cc1Nc1nccc(-c2cccnc2)n1` [IMATINIB], the IC50 (cells [1]) was 4790 nM, the IC50 (cells [3]) was 92 nM and the IC50 (cells [5]) was greater than 10 µM. For the same compound, the IC50 (K562) was 170 nM.
With `CCNC(=O)Nc1nc2ccc(C(=O)N3CCN(C)CC3)cc2[nH]1` the IC50 [6] was greater than 100000 nM.
`CCc1ccccc1-c1ccc2nc(NC(=O)NCCN3CCOCC3)sc2c1` showed an IC50 (cells [1]) of 1440 nM and an IC50 (cells [3]) of 280 nM.
